Experiments:
Cavia porcellus [1] = assay: Effect on thromboxane synthetase activity (ex vivo) at 100 mg/kg expressed as percent increase in PGE-2; type: functional
Procedure, shortened: (§1)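 Fasted male or female guinea pigs (250–300 g, five per group) dosed orally in normal saline or saline with 0.2% (carboxymethyl)cellulose/1.0% Tween 80; controls given vehicle. Under ether, cardiac blood collected into 3.8% citrate. PRP adjusted to […] and aggregation induced by ADP (second wave) or AA, read by absorbance aggregometry. PGE2 and TXB2 measured by RIA.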

Cavia porcellus [2] = assay: Effect on thromboxane synthetase activity (ex vivo) at 100 mg/kg expressed as percent increase in TXB2; type: functional; procedure, shortened: as §1
[3] = Effect on PGI-2 release from rat aortic tissue at a final concentration of 10e -4 for an incubation time of 10 minutes; type: functional
Procedure, shortened: (§2)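 Female Wistar rats (200–220 g) received heparin 200 IU/kg ip and were killed 10 min later. Aortic pieces of about 25 mm² were washed in ice-cold oxygenated Krebs–Henseleit buffer, then incubated in 1 mL buffer at 37 °C. Compound at 10^-4 M final was added 10 min before tissue transfer. PGI2 release was read as antiaggregatory activity of the incubate on ADP (2×10^-6 M)-induced human PRP aggregation and by 6-keto-PGF1α RIA. n = 4.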

[4] = Effect on PGI-2 release from rat aortic tissue at a final concentration of 10e -4 for an incubation time of 30 minutes; type: functional; procedure, shortened: as §2
Rattus norvegicus [5] = assay: Antihypertensive activity in spontaneously hypertensive rats (SHR) measured by percentage fall in arterial pressure (AP) at 25 mg/kg administered perorally at 3 h; type: functional, Artery; settings: route oral
Procedure, shortened: (§3)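 Oral dosing at 2.5 mL/kg to unanesthetized male and female Okamoto-strain SHR (8 weeks old, 300–350 g, systolic pressure ≥190 mmHg, heart rate 400–650 beats/min), five per dose. Vehicle was normal saline or saline with 0.2% (carboxymethyl)cellulose and 1.0% Tween 80. AP measured on the tail by mechanical transduction at set times; expressed as percentage fall from control.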

Rattus norvegicus [6] = assay: Antihypertensive activity in spontaneously hypertensive rats (SHR) measured by percentage fall in arterial pressure (AP) at 25 mg/kg administered perorally at 5 h; type: functional, Artery; settings: route oral; procedure, shortened: as §3
Cavia porcellus [7] = assay: Ex vivo inhibition of platelet aggregation induced by ADP-II at 100 mg/kg; type: functional; procedure, shortened: as §1
Rattus norvegicus [8] = assay: Antihypertensive activity in spontaneously hypertensive rats (SHR) measured by percentage fall in arterial pressure (AP) at 25 mg/kg administered intraperitoneally at 5 h; type: functional, Artery; settings: route intraperitoneal
Procedure, shortened: (§4)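 Unanesthetized Okamoto-strain SHR, male and female, 8 weeks old, 300–350 g, systolic pressure ≥190 mmHg, heart rate 400–650 beats/min; five animals per dose. Given ip at 2.5 mL/kg, dissolved or suspended in normal saline or saline with 0.2% (carboxymethyl)cellulose and 1.0% Tween 80. Tail AP and CR recorded by mechanical transduction at set times; reported as percentage fall from control.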

Rattus norvegicus [9] = assay: Antihypertensive activity in spontaneously hypertensive rats (SHR) measured by percentage fall in arterial pressure (AP) at 25 mg/kg administered perorally at 24 h; type: functional, Artery; settings: route oral; procedure, shortened: as §3
Rattus norvegicus [10] = assay: Antihypertensive activity in spontaneously hypertensive rats (SHR) measured by percentage fall in cardiac rhythm (CR) at 25 mg/kg administered perorally at 5 h; type: functional, Heart; settings: route oral
Procedure, shortened: (§5)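 Conscious SHR (Okamoto strain), 8 weeks old, male and female, 300–350 g, systolic BP ≥190 mmHg, CR 400–650 beats/min. Given ip or po at 2.5 mL/kg in normal saline or saline with 0.2% (carboxymethyl)cellulose and 1.0% Tween 80. Tail AP and CR recorded by mechanical transduction at 1, 3, 5 and 24 h, five animals per dose. Effect expressed as % fall versus control.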

Rattus norvegicus [11] = assay: Antihypertensive activity in spontaneously hypertensive rats (SHR) measured by percentage fall in cardiac rhythm (CR) at 5 mg/kg administered intraperitoneally at 1 h; type: functional, Heart; settings: route intraperitoneal; procedure, shortened: as §5
Homo sapiens [12] = species: Homo sapiens; assay: In vitro inhibition of platelet aggregation induced by ADP-II (PRP incubated for 60 minutes at 37 degree C) at 10e-5 M; type: functional; settings: 1 h
Procedure, shortened: (§6)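 Human venous blood anticoagulated with 3.8% sodium citrate (1:9). PRP from centrifugation at 800 rpm for 10 min at room temperature. Count adjusted with PPP to […]. Compound in saline with 10% ethylene glycol is added to PRP and incubated at 37 °C before the agonist. Agonists: ADP 2×10^-5 M, AA 0.6 mM, PGH2 2.8 μM, adrenaline 0.6 μM. Born absorbance aggregometry; n = 5.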

Rattus norvegicus [13] = assay: Percent fall in systolic blood pressure, directly measured on carotid (iv on the jugular vein) of spontaneously hypertensive rats at 1 mg/kg after 120 minutes; type: functional, Artery
Procedure, shortened: (§7)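 Anesthetized (sodium pentobarbital, 70 mg/kg) male and female Okamoto SHR, 8 weeks old, 300–350 g. Given iv into the jugular vein in normal saline. Arterial pressure and cardiac rhythm are recorded directly from the carotid by polygraph at set times after dosing. Each is expressed as percent change from the pre-dose control value.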

Rattus norvegicus [14] = assay: Percent fall in systolic blood pressure, directly measured on carotid (iv on the jugular vein) of spontaneously hypertensive rats at 1 mg/kg after 15 minutes; type: functional, Artery; procedure, shortened: as §7
Rattus norvegicus [15] = assay: Percent fall in systolic blood pressure, directly measured on carotid (iv on the jugular vein) of spontaneously hypertensive rats at 1 mg/kg after 180 minutes; type: functional, Artery; procedure, shortened: as §7
Rattus norvegicus [16] = assay: Percent fall in systolic blood pressure, directly measured on carotid (iv on the jugular vein) of spontaneously hypertensive rats at 1 mg/kg after 30 minutes; type: functional, Artery; procedure, shortened: as §7
Rattus norvegicus [17] = assay: Percent fall in systolic blood pressure, directly measured on carotid (iv on the jugular vein) of spontaneously hypertensive rats at 1 mg/kg after 60 minutes; type: functional, Artery; procedure, shortened: as §7
Rattus norvegicus [18] = assay: Antihypertensive activity in spontaneously hypertensive rats (SHR) measured by percentage fall in cardiac rhythm (CR) at 1 mg/kg administered intraperitoneally at 1 h; type: functional, Heart; settings: route intraperitoneal; procedure, shortened: as §4
Rattus norvegicus [19] = assay: Percent increase in cardiac rhythm, directly measured on carotid (iv on the jugular vein) of spontaneously hypertensive rats at 1 mg/kg after 30 minutes; type: functional, Heart; procedure, shortened: as §7
Rattus norvegicus [20] = assay: Percent increase in cardiac rhythm, directly measured on carotid (iv on the jugular vein) of spontaneously hypertensive rats at 1 mg/kg after 60 minutes; type: functional, Heart; procedure, shortened: as §7
Homo sapiens [21] = species: Homo sapiens; assay: In vitro inhibition of platelet aggregation induced by AA (PRP incubated for 60 minutes at 37 degree C) at 10e-5 M; type: functional; settings: 1 h; procedure, shortened: as §6
Rattus norvegicus [22] = assay: Antihypertensive activity in spontaneously hypertensive rats (SHR) measured by percentage fall in arterial pressure (AP) at 25 mg/kg administered intraperitoneally at 24 h; type: functional, Artery; settings: route intraperitoneal; procedure, shortened: as §4
Rattus norvegicus [23] = assay: Antihypertensive activity in spontaneously hypertensive rats (SHR) measured by percentage fall in arterial pressure (AP) at a dose of 25 mg/kg administered perorally at 1 h; type: functional, Artery; settings: route oral; procedure, shortened: as §3
Rattus norvegicus [24] = assay: Antihypertensive activity in spontaneously hypertensive rats (SHR) measured by percentage fall in arterial pressure (AP) at 5 mg/kg administered intraperitoneally at 3 h; type: functional, Artery; settings: route intraperitoneal; procedure, shortened: as §4
[25] = Acute toxicity in mice was expressed as lethal dose; type: organism-based; settings: mouse, in vivo
Procedure, shortened: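 Swiss male mice, 20 ± 2 g, dosed ip at four or more dose levels. LD50 calculated 7 days after drug administration by probit analysis (Miller and Tainter).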

COc1ccc2[nH]c3c(NN)nncc3c2c1.Cl
Increase (Cavia porcellus [1]): 35%
inhibition in vivo at 100 mg/kg (Cavia porcellus [2]): 95%
Inhibition [3]: 50%
Inhibition [4]: 35%
Decrease in AP (Rattus norvegicus [5]): 40%
Decrease in AP (Rattus norvegicus [6]): 34%
inhibition in vivo at 100 mg/kg (Cavia porcellus [7]): 100%
Decrease in AP (Rattus norvegicus [8]): 50%
Decrease in AP (Rattus norvegicus [9]): 15%
Decrease in CR (Rattus norvegicus [10]): -14%
Decrease in CR (Rattus norvegicus [11]): -9%
inhibition at 10 µM (Homo sapiens [12]): 100%
Decrease in blood pressure (Rattus norvegicus [13]): 40%
Decrease in blood pressure (Rattus norvegicus [14]): 40%
Decrease in blood pressure (Rattus norvegicus [15]): 36%
Decrease in blood pressure (Rattus norvegicus [16]): 40%
Decrease in blood pressure (Rattus norvegicus [17]): 60%
Decrease in CR (Rattus norvegicus [18]): 9%
Increase (Rattus norvegicus [19]): 12%
Increase (Rattus norvegicus [20]): 10%
inhibition at 10 µM (Homo sapiens [21]): 100%
Decrease in AP (Rattus norvegicus [22]): 10%
Decrease in AP (Rattus norvegicus [23]): 50%
Decrease in AP (Rattus norvegicus [24]): 35%
LD50 [25]: 225 mg/kg
